The source of these data is ChEMBL document CHEMBL1121366, “Synthesis and immunological activity of 5,6,6a,8,9,11a-hexahydronaphth[1',2':4,5]imidazo[2,1-b]thiazoles and 5,6,6a,9,10,11a-hexahydroanaphth[2',1':4,5]imidazo[2,1-b]thiazoles” (J Med Chem, 1980).

Data set [1] deals with Mus musculus. In words: Tested for increase in foot-pad thickness (mm) by its effect on cellular immune response in mice against sheep red blood cells by DHR method in experiment 10 at dose 3 mg/kg. The format is functional. The method in brief: (§1)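 Male ICR mice, 8-10 weeks old, groups of four, were sensitized with 1 × 10^8 SRBC in PBS into one hind footpad and dosed sc in the inguinal region, in saline or in saline with 1% Me2SO. Four days later the other footpad was challenged with 1 × 10^8 SRBC. Foot thickness was gauged just before and 24 h after challenge, and the increase was reported as mean of four ± SE.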

Data set [2] deals with Mus musculus. The experiment in a line: Acute lethal dose was determined in mice upon intravenous administration. In kind it is ADME, organism-based. The note with it: in vivo. Put shortly: (§2)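 Male mice, 8–10 weeks old, CDF1 (Balb/c × DBA/2Cr). Groups of six dosed once, either iv or sc. Three to five dose levels were chosen from 400, 300, 150, 80, 40, 20 and 10 mg/kg. LD50 was calculated by the Litchfield–Wilcoxon method. Vehicle was saline or saline with 1% Me2SO, depending on compound.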

Data set [3] deals with Mus musculus. The experiment in a line: Effect on humoral immune response in mice against sheep red blood cells by the plaque-forming cell (PFC/10e 6 spleen cells) method in experiment 1 at dose 12 mg/kg. The format is functional. The method in brief:
(§3)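 Male CDF1 (Balb/c × DBA/2Cr) mice, 8-10 weeks old, groups of four, were immunized iv with 1 × 10^8 SRBC in PBS. After 24 h they received a single sc inguinal dose in saline, or as a suspension in saline with 1% Me2SO. Spleens were taken 4 days later and hemolytic plaque-forming cells counted by Cunningham's method. Values are the mean of four mice ± SE, with a paired Student's t test against the control.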

For data set [4], the system named is Mus musculus. In words: Effect on humoral immune response in mice against sheep red blood cells by the plaque-forming cell (PFC/10e 6 spleen cells) method in experiment 1 at dose 3 mg/kg. In kind it is functional. The method in brief:
as §3

Data set [5] relates to Mus musculus. In words: Tested for increase in foot-pad thickness (mm) by its effect on cellular immune response in mice against sheep red blood cells by the DHR method in experiment 10 at dose 3 mg/kg. In kind it is functional. Put shortly:
as §1

Data set [6] relates to Mus musculus. The experiment in a line: Acute lethal dose was determined in mice upon subcutaneous administration. In kind it is ADME, organism-based. The note with it: in vivo, sc. Put shortly:
as §2

The subject of data set [7] is Mus musculus. The experiment in a line: Effect on humoral immune response in mice against sheep red blood cells by the plaque-forming cell (PFC/10e 6 spleen cells) method in experiment 2 at dose 12 mg/kg. In kind it is functional. The method in brief: (§4)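 Male ICR mice, 8-10 weeks old, groups of four, were immunized iv with 1 × 10^8 SRBC in PBS. After 24 h they received a single sc inguinal dose in saline, or as a suspension in saline with 1% Me2SO. Splenic hemolytic plaque-forming cells were counted 4 days later by Cunningham's method. Values are the mean of four ± SE, with a paired t test against the control.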

Data set [8] relates to Mus musculus. In words: Tested increase in foot-pad thickness (mm) by its effect on cellular immune response in mice against sheep red blood cells by the DHR method in experiment 16 at dose 3 mg/kg. In kind it is functional. Put shortly:
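Male ICR mice, 8–10 weeks old, groups of four. Sensitized with SRBC (1 × 10^8) in PBS injected into one hind footpad; compound given sc in the inguinal region in saline or in saline with 1% Me2SO. Four days later the other hind footpad was challenged with SRBC (1 × 10^8). Dial gauge read just before and 24 h after challenge. Value is the mean increase ± SE.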

Data set [9] deals with Mus musculus. In words: Tested for increase in foot-pad thickness (mm) by its effect on cellular immune response in mice against sheep red blood cells by DHR method in experiment 16 at dose 12 mg/kg. The format is functional. The method in brief: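 Male mice, 8–10 weeks old, ICR strain. Groups of four were sensitized with 1 × 10^8 SRBC in PBS into one hind footpad, with compound given sc in the inguinal region in saline or saline/1% Me2SO. Four days later, 1 × 10^8 SRBC were injected into the other hind footpad. Foot thickness was measured with a dial gauge just before and 24 h after this challenge, and the increase was taken as the difference. Values are the mean of four mice ± SE.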

The test system of data set [10] is Mus musculus. In words: Tested for the immunological activity by its effect on humoral immune response in mice against sheep red blood cells (SRBC) by the plaque-forming cell (PFC/10e 6 spleen cells) method in experiment 7 at dose 12 mg/kg. In kind it is functional. The method in brief: as §3
Data set [11] deals with Mus musculus. The experiment in a line: Tested for increase in foot-pad thickness (mm) by its effect on cellular immune response in mice against sheep red blood cells by DHR method in experiment 11 at dose 12 mg/kg. The format is functional. Put shortly:
as §1

In data set [12] the test system is Mus musculus. In words: Tested for the immunological activity by its effect on humoral immune response in mice against sheep red blood cells (SRBC) by the plaque-forming cell (PFC/10e 6 spleen cells) method in experiment 7 at dose 3 mg/kg. The format is functional. The method in brief:
as §3

The subject of data set [13] is Mus musculus. The experiment in a line: Effect on humoral immune response in mice against sheep red blood cells by the plaque-forming cell (PFC/10e 6 spleen cells) method in experiment 2 at dose 3 mg/kg. The format is functional. Put shortly: as §4

`c1ccc2c(c1)CCC1C2N=C2SCCN21` (stereo in doubt): the Increase in footpad thickness is 0.44 mm in data set [1] and 0.42 mm in data set [5]. The results for the LD50 in [2] and in [6] were 27 mg/kg and 116 mg/kg, respectively. The PFC came out at 860 in [3] and 1220 in data set [4].
With `c1ccc2c(c1)CCC1N=C3SCCN3C21` (trans isomer), the LD50 was determined as 26 mg/kg in [2] and 190 mg/kg in [6]. Moreover, the PFC in [7] amounted to 2580; in [10] it was 960; in data set [12] it was 1110; in data set [13] it was 2440. For the same compound, the Increase in footpad thickness in data set [8] came out at 0.27 mm; in data set [9], 0.43 mm; in data set [11], 0.39 mm.

The term LD50 denotes the dose expected to kill half of the subjects tested.
